Results reported in ChEMBL document CHEMBL4732237, “Discovery of 4-alkoxy-2-aryl-6,7-dimethoxyquinolines as a new class of topoisomerase I inhibitors endowed with potent in vitro anticancer activity” (2021).

Key:
Format in all cases: functional
Conditions in all cases: read-out: GI
HL-60(TB) = assay: Growth inhibition of human HL-60(TB) cells at 10 uM incubated for 48 hrs by sulforhodamine B assay relative to control
Procedure, shortened: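 NCI-60 one-dose screen: same culture, 48 h drug exposure and SRB read-out. Reported as percent growth relative to no-drug control and to time-zero cell number; 0–100 means growth inhibition, below 0 means lethality.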

MOLT-4 = assay: Growth inhibition of human MOLT-4 cells at 10 uM incubated for 48 hrs by sulforhodamine B assay relative to control
Procedure, shortened: (§1)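 NCI one-dose screen. Cells grown in RPMI 1640 with 5% FBS and 2 mM L-glutamine, plated and incubated 24 h at 37 °C, 5% CO2. DMSO-dissolved drug added, then 48 h further incubation. Adherent cells fixed with cold TCA, suspension cells fixed after settling. Stained with 0.4% SRB, absorbance read at 515 nm. Reported as percent growth relative to no-drug control and time-zero cell number.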

EKVX = assay: Growth inhibition of human EKVX cells at 10 uM incubated for 48 hrs by sulforhodamine B assay relative to control
Procedure, shortened: (§2)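 NCI-60 single-dose screen. Cells were grown in RPMI 1640 with 5% FBS and 2 mM L-glutamine and plated 24 h before drug addition. Compound was added at one concentration in DMSO-derived medium and incubated for 48 h at 37 °C in 5% CO2. Read-out was SRB protein stain at 515 nm. Result is percent growth versus the no-drug control and the time-zero cell count; values below 0 indicate lethality.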

HOP-62 = assay: Growth inhibition of human HOP-62 cells at 10 uM incubated for 48 hrs by sulforhodamine B assay relative to control; procedure, shortened: as §2
HOP-92 = assay: Growth inhibition of human HOP-92 cells at 10 uM incubated for 48 hrs by sulforhodamine B assay relative to control; procedure, shortened: as §2
NCI-H226 = assay: Growth inhibition of human NCI-H226 cells at 10 uM incubated for 48 hrs by sulforhodamine B assay relative to control; procedure, shortened: as §1
NCI-H23 = assay: Growth inhibition of human NCI-H23 cells at 10 uM incubated for 48 hrs by sulforhodamine B assay relative to control; procedure, shortened: as §1
NCI-H322M = assay: Growth inhibition of human NCI-H322M cells at 10 uM incubated for 48 hrs by sulforhodamine B assay relative to control; procedure, shortened: as §1
NCI-H460 = assay: Growth inhibition of human NCI-H460 cells at 10 uM incubated for 48 hrs by sulforhodamine B assay relative to control; procedure, shortened: as §1
NCI-H522 = assay: Growth inhibition of human NCI-H522 cells at 10 uM incubated for 48 hrs by sulforhodamine B assay relative to control; procedure, shortened: as §1
COLO 205 = assay: Growth inhibition of human COLO 205 cells at 10 uM incubated for 48 hrs by sulforhodamine B assay relative to control; procedure, shortened: as §2
KM12 = assay: Growth inhibition of human KM12 cells at 10 uM incubated for 48 hrs by sulforhodamine B assay relative to control; procedure, shortened: as §2
SW-620 = assay: Growth inhibition of human SW-620 cells at 10 uM incubated for 48 hrs by sulforhodamine B assay relative to control
Procedure, shortened: (§3)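 NCI one-dose screen across a 59-line panel. Cells were grown in RPMI 1640 with 5% FBS and 2 mM L-glutamine, plated and pre-incubated 24 h, then exposed to drug for 48 h at 37 °C, 5% CO2. Adherent cells were fixed with cold TCA (10% final), stained with 0.4% SRB in 1% acetic acid and read at 515 nm. Result is percent growth relative to no-drug control and time-zero cell count.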

SF-268 = assay: Growth inhibition of human SF-268 cells at 10 uM incubated for 48 hrs by sulforhodamine B assay relative to control; procedure, shortened: as §1
SF-539 = assay: Growth inhibition of human SF-539 cells at 10 uM incubated for 48 hrs by sulforhodamine B assay relative to control; procedure, shortened: as §1
SNB-19 = assay: Growth inhibition of human SNB-19 cells at 10 uM incubated for 48 hrs by sulforhodamine B assay relative to control; procedure, shortened: as §1
U-251 = assay: Growth inhibition of human U-251 cells at 10 uM incubated for 48 hrs by sulforhodamine B assay relative to control; procedure, shortened: as §3
Malme-3M = assay: Growth inhibition of human Malme-3M cells at 10 uM incubated for 48 hrs by sulforhodamine B assay relative to control; procedure, shortened: as §1
MDA-MB-435 = assay: Growth inhibition of human MDA-MB-435 cells at 10 uM incubated for 48 hrs by sulforhodamine B assay relative to control; procedure, shortened: as §2
SK-MEL-2 = assay: Growth inhibition of human SK-MEL-2 cells at 10 uM incubated for 48 hrs by sulforhodamine B assay relative to control; procedure, shortened: as §1
SK-MEL-28 = assay: Growth inhibition of human SK-MEL-28 cells at 10 uM incubated for 48 hrs by sulforhodamine B assay relative to control; procedure, shortened: as §1
SK-MEL-5 = assay: Growth inhibition of human SK-MEL-5 cells at 10 uM incubated for 48 hrs by sulforhodamine B assay relative to control; procedure, shortened: as §1
UACC-257 = assay: Growth inhibition of human UACC-257 cells at 10 uM incubated for 48 hrs by sulforhodamine B assay relative to control; procedure, shortened: as §3
IGROV-1 = assay: Growth inhibition of human IGROV-1 cells at 10 uM incubated for 48 hrs by sulforhodamine B assay relative to control; procedure, shortened: as §2
OVCAR-4 = assay: Growth inhibition of human OVCAR-4 cells at 10 uM incubated for 48 hrs by sulforhodamine B assay relative to control; procedure, shortened: as §1
NCI/ADR-RES = assay: Growth inhibition of human NCI/ADR-RES cells at 10 uM incubated for 48 hrs by sulforhodamine B assay relative to control; procedure, shortened: as §1
A498 = assay: Growth inhibition of human A498 cells at 10 uM incubated for 48 hrs by sulforhodamine B assay relative to control; procedure, shortened: as §3
SN12C = assay: Growth inhibition of human SN12C cells at 10 uM incubated for 48 hrs by sulforhodamine B assay relative to control; procedure, shortened: as §1
PC-3 = assay: Growth inhibition of human PC-3 cells at 10 uM incubated for 48 hrs by sulforhodamine B assay relative to control; procedure, shortened: as §1
MCF7 = assay: Growth inhibition of human MCF7 cells at 10 uM incubated for 48 hrs by sulforhodamine B assay relative to control; procedure, shortened: as §2
MDA-MB-231 = assay: Growth inhibition of human MDA-MB-231 cells at 10 uM incubated for 48 hrs by sulforhodamine B assay relative to control; procedure, shortened: as §2
Hs-578T = assay: Growth inhibition of human HS-578T cells at 10 uM incubated for 48 hrs by sulforhodamine B assay relative to control; procedure, shortened: as §2
BT-549 = assay: Growth inhibition of human BT-549 cells at 10 uM incubated for 48 hrs by sulforhodamine B assay relative to control; procedure, shortened: as §2
T47D = assay: Growth inhibition of human T47D cells at 10 uM incubated for 48 hrs by sulforhodamine B assay relative to control; procedure, shortened: as §3
MDA-MB-468 = assay: Growth inhibition of human MDA-MB-468 cells at 10 uM incubated for 48 hrs by sulforhodamine B assay relative to control; procedure, shortened: as §2

SMILES	inhibition of growth at 10 µM (HL-60(TB))	inhibition of growth at 10 µM (MOLT-4)	inhibition of growth at 10 µM (EKVX)	inhibition of growth at 10 µM (HOP-62)	inhibition of growth at 10 µM (HOP-92)	inhibition of growth at 10 µM (NCI-H226)	inhibition of growth at 10 µM (NCI-H23)	inhibition of growth at 10 µM (NCI-H322M)	inhibition of growth at 10 µM (NCI-H460)	inhibition of growth at 10 µM (NCI-H522)	inhibition of growth at 10 µM (COLO 205)	inhibition of growth at 10 µM (KM12)	inhibition of growth at 10 µM (SW-620)	inhibition of growth at 10 µM (SF-268)	inhibition of growth at 10 µM (SF-539)	inhibition of growth at 10 µM (SNB-19)	inhibition of growth at 10 µM (U-251)	inhibition of growth at 10 µM (Malme-3M)	inhibition of growth at 10 µM (MDA-MB-435)	inhibition of growth at 10 µM (SK-MEL-2)	also measured
COc1cc2nc(-c3ccc(Cl)cc3)cc(OCCN3CCCCC3)c2cc1OC	3%	3%	3%	3%	3%	3%	3%	3%	3%	3%	3%	3%	3%	3%	3%	3%	3%	3%	3%	3%	inhibition of growth at 10 µM (SK-MEL-28): 3%; inhibition of growth at 10 µM (SK-MEL-5): 3%; inhibition of growth at 10 µM (UACC-257): 3%; inhibition of growth at 10 µM (IGROV-1): 3%; inhibition of growth at 10 µM (OVCAR-4): 3%; inhibition of growth at 10 µM (NCI/ADR-RES): 3%; inhibition of growth at 10 µM (A498): 3%; inhibition of growth at 10 µM (SN12C): 3%; inhibition of growth at 10 µM (PC-3): 3%; inhibition of growth at 10 µM (MCF7): 3%; inhibition of growth at 10 µM (MDA-MB-231): 3%; inhibition of growth at 10 µM (Hs-578T): 3%; inhibition of growth at 10 µM (BT-549): 3%; inhibition of growth at 10 µM (T47D): 3%; inhibition of growth at 10 µM (MDA-MB-468): 3%
COc1cc2nc(-c3cccs3)cc(OCCCN3CCC(O)CC3)c2cc1OC	20%	20%	20%	20%	20%	20%	20%	20%	20%	20%	20%	20%	20%	20%	20%	20%	20%	20%	20%	20%	inhibition of growth at 10 µM (SK-MEL-28): 20%; inhibition of growth at 10 µM (SK-MEL-5): 20%; inhibition of growth at 10 µM (UACC-257): 20%; inhibition of growth at 10 µM (IGROV-1): 20%; inhibition of growth at 10 µM (OVCAR-4): 20%; inhibition of growth at 10 µM (NCI/ADR-RES): 20%; inhibition of growth at 10 µM (A498): 20%; inhibition of growth at 10 µM (SN12C): 20%; inhibition of growth at 10 µM (PC-3): 20%; inhibition of growth at 10 µM (MCF7): 20%; inhibition of growth at 10 µM (MDA-MB-231): 20%; inhibition of growth at 10 µM (Hs-578T): 20%; inhibition of growth at 10 µM (BT-549): 20%; inhibition of growth at 10 µM (T47D): 20%; inhibition of growth at 10 µM (MDA-MB-468): 20%
COc1cc2nc(-c3ccco3)cc(OCCCN3CCC(O)CC3)c2cc1OC	46%	46%	46%	46%	46%	46%	46%	46%	46%	46%	46%	46%	46%	46%	46%	46%	46%	46%	46%	46%	inhibition of growth at 10 µM (SK-MEL-28): 46%; inhibition of growth at 10 µM (SK-MEL-5): 46%; inhibition of growth at 10 µM (UACC-257): 46%; inhibition of growth at 10 µM (IGROV-1): 46%; inhibition of growth at 10 µM (OVCAR-4): 46%; inhibition of growth at 10 µM (NCI/ADR-RES): 46%; inhibition of growth at 10 µM (A498): 46%; inhibition of growth at 10 µM (SN12C): 46%; inhibition of growth at 10 µM (PC-3): 46%; inhibition of growth at 10 µM (MCF7): 46%; inhibition of growth at 10 µM (MDA-MB-231): 46%; inhibition of growth at 10 µM (Hs-578T): 46%; inhibition of growth at 10 µM (BT-549): 46%; inhibition of growth at 10 µM (T47D): 46%; inhibition of growth at 10 µM (MDA-MB-468): 46%
COc1cc2nc(-c3ccc(Cl)cc3)cc(OCCCN3CCCC3)c2cc1OC	62%	62%	62%	62%	62%	62%	62%	62%	62%	62%	62%	62%	62%	62%	62%	62%	62%	62%	62%	62%	inhibition of growth at 10 µM (SK-MEL-28): 62%; inhibition of growth at 10 µM (SK-MEL-5): 62%; inhibition of growth at 10 µM (UACC-257): 62%; inhibition of growth at 10 µM (IGROV-1): 62%; inhibition of growth at 10 µM (OVCAR-4): 62%; inhibition of growth at 10 µM (NCI/ADR-RES): 62%; inhibition of growth at 10 µM (A498): 62%; inhibition of growth at 10 µM (SN12C): 62%; inhibition of growth at 10 µM (PC-3): 62%; inhibition of growth at 10 µM (MCF7): 62%; inhibition of growth at 10 µM (MDA-MB-231): 62%; inhibition of growth at 10 µM (Hs-578T): 62%; inhibition of growth at 10 µM (BT-549): 62%; inhibition of growth at 10 µM (T47D): 62%; inhibition of growth at 10 µM (MDA-MB-468): 62%
